Screening results (PubChem)
ARNT TACC3 PPI = ARNT/TACC3 interaction disruption. Q9Y6A5. 0.66% of 390,000 active. inhibition, % at 9.99 µM. AlphaScreen His-ARNT PAS-B/GST-TACC3 binding, luminescence; TACC3 fragment carries E629A point mutation;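 active means mean inhibition of replicates at least 50% and at least half of replicates each reaching 50%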;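 further: 0% = complete ARNT plus TACC3 wells and 100% = ARNT alone without TACC3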
CAL PDZ FP-1 = CAL PDZ (human) peptide binding inhibition; purified CAL PDZ, TMR-peptide fluorescence polarization, 1 h; inhibition, % at 24.9 µM; 0.92% of 300,000 active; AID 602252;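 active means mean inhibition of at least 30% with at least half of replicates also reaching 30%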;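 further: 0% = DMSO neutral control and 100% = excess unlabeled competitor peptide PRC23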
CAL PDZ FP-2 = blocks peptide binding to human CAL PDZ domain; inhibition, % at 20 µM; purified CAL PDZ, TMR-peptide fluorescence polarization, 1 h; Q9HD26; 0.02% of 330,000 active;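 active means highest replicate inhibition of at least 40%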;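 further: plate controls were DMSO neutral control wells for no effect and unlabeled competitor peptide control wells for full effect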
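Assay system – tagged CAL PDZ protein CerCALP, purified · Timing – 1 h at RT · Compound – single point, 20 µM · Measured by – fluorescence polarization from S- and P-plane intensities, G-factor corrected · Evaluation – inhibition from polarization loss · Probe or stimulus – TMR reporter peptide T*-PRC34 · Buffer or medium – pH 7.4 phosphate-saline buffer, reducing agent, detergent, IgG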
* marks the source's active call; other numbers are inactive results. Compounds with a hit are over-represented: about 1.2% of the library has one in this group of screens.

Screening Cc1ccc(S(=O)(=O)N(C)C[C@@H]2Oc3ccc(NS(=O)(=O)c4c(C)noc4C)cc3C(=O)N([C@@H](C)CO)C[C@H]2C)cc1 returned ARNT TACC3 PPI 0.2.
CCOC(=O)CCSc1nnc(-c2cccnc2)n1-c1ccccc1OC was read as ARNT TACC3 PPI 1.4, CAL PDZ FP-1 67.2* and CAL PDZ FP-2 0.6.
Screening CN(Cc1ccccc1Cl)C(=O)C1CCC(=O)N(C2CCCCCC2)C1 (stereo not drawn) returned ARNT TACC3 PPI 43.5, CAL PDZ FP-1 0.2 and CAL PDZ FP-2 -2.8.
Screening O=C(C[C@@H]1CC[C@H]2[C@@H](COC[C@H](O)CN2Cc2ccccc2F)O1)NCc1ccccc1F returned ARNT TACC3 PPI 22.0.
Cc1cc(=O)oc(C)c1C(=O)NCCNC(=O)c1c(C)cc(=O)oc1C was read as ARNT TACC3 PPI -4.0, CAL PDZ FP-1 -1.0 and CAL PDZ FP-2 -0.3.
Screening O=C(O)CCN1C(=O)c2ccc(NC(=O)CCc3ccccc3)cc2C1=O returned ARNT TACC3 PPI 8.3, CAL PDZ FP-1 -5.9 and CAL PDZ FP-2 -0.3.
Screening Cc1ccc(/C=N/NC(=O)CSc2nnc(-c3ccccc3)n2-c2ccc(Cl)cc2)o1 returned ARNT TACC3 PPI 1.2, CAL PDZ FP-1 69.9* and CAL PDZ FP-2 -1.3.
`O=C(COC(=O)c1ccc(F)c(S(=O)(=O)N2CCOCC2)c1)c1ccccc1` gave CAL PDZ FP-1 12.1 and CAL PDZ FP-2 -3.4.
O=C1CCn2c1c(O)c1ccccc1c2=O was read as ARNT TACC3 PPI 51.7*, CAL PDZ FP-1 -6.2 and CAL PDZ FP-2 -0.6.
`O=C(NCCN1CCOCC1)C(=O)NCC1OCCN1S(=O)(=O)c1ccc(F)cc1` (stereo not drawn) gave ARNT TACC3 PPI 30.9, CAL PDZ FP-1 83.0* and CAL PDZ FP-2 2.9.
For Cc1cccc(Nc2nc(N)nc(N)c2N=O)c1 the results were ARNT TACC3 PPI 10.5, CAL PDZ FP-1 71.0* and CAL PDZ FP-2 19.1.
For CCS(=O)(=O)Nc1ccc2c(c1)C(=O)N(C)C[C@H](OC)[C@@H](C)CN(CCC(F)(F)F)[C@@H](C)CO2 the results were ARNT TACC3 PPI 0.4.
Screening COc1ccc(NC(=O)Nc2ccc3c(c2)C(=O)N([C@H](C)CO)C[C@H](C)[C@@H](CN(C)C(=O)NC(C)C)OCCCC[C@@H](C)O3)cc1 returned ARNT TACC3 PPI -8.0.
Screening Cc1cc(C(=O)N/N=C\c2cc(C(C)(C)C)ccc2O)n[nH]1 returned ARNT TACC3 PPI 42.9, CAL PDZ FP-1 -1.6 and CAL PDZ FP-2 -3.2.
C[C@@H]1CN([C@@H](C)CO)C(=O)c2cccc(NC(=O)C3CCOCC3)c2O[C@H]1CN(C)C was read as ARNT TACC3 PPI 6.5.
Screening O=C(C[C@H]1C[C@H]2c3cc(NS(=O)(=O)c4ccc(F)cc4)ccc3O[C@H]2[C@H](CO)O1)N1CCCCC1 returned ARNT TACC3 PPI -14.7.
For Cc1c(Cl)c([N+](=O)[O-])nn1CC(=O)Nc1c(C)n(C)n(-c2ccccc2)c1=O the results were ARNT TACC3 PPI -2.6, CAL PDZ FP-1 53.3* and CAL PDZ FP-2 -0.6.
`COc1cc(NC(=O)c2cccs2)ccc1NC(=O)Cc1ccccc1` gave ARNT TACC3 PPI 1.9, CAL PDZ FP-1 42.4* and CAL PDZ FP-2 -0.6.
`COc1ccc(NC(C)=O)cc1NC(C)c1nc2sc(C)c(C)c2c(=O)[nH]1` (stereo not drawn) gave ARNT TACC3 PPI 3.4, CAL PDZ FP-1 59.1* and CAL PDZ FP-2 -1.8.
Screening Cc1noc(C)c1S(=O)(=O)Nc1ccc2c(c1)C(=O)N([C@@H](C)CO)C[C@@H](C)[C@@H](CN(C)S(=O)(=O)c1ccc(Cl)cc1)OCCCC[C@H](C)O2 returned ARNT TACC3 PPI 11.5.
For C/C(=N\NC(=S)NC1CCCCC1)c1ccc(Cl)c(Cl)c1 the results were ARNT TACC3 PPI 19.6, CAL PDZ FP-1 -3.2 and CAL PDZ FP-2 0.4.
Cc1onc(-c2ccccc2)c1C(=O)NNC(=O)c1ccccc1Br was read as ARNT TACC3 PPI 15.8, CAL PDZ FP-1 1.8 and CAL PDZ FP-2 -0.1.
For COC(=O)CNC(=O)CN1C(=O)NC2(CCCc3ccccc32)C1=O (stereo not drawn) the results were ARNT TACC3 PPI -3.8, CAL PDZ FP-1 38.8* and CAL PDZ FP-2 -0.1.
C[C@@H]1CN([C@H](C)CO)C(=O)Cc2cc(NC(=O)c3ccncc3)ccc2O[C@@H]1CN(C)CC1CCCCC1 was read as ARNT TACC3 PPI -0.6.
Screening COc1cccc(C=NNC(=O)c2ccncc2)c1O returned ARNT TACC3 PPI 68.9* and CAL PDZ FP-2 -1.0.
